This passage reports inhibition and Ki results from ChEMBL document CHEMBL1773023, “Potent and selective phosphopeptide mimetic prodrugs targeted to the Src homology 2 (SH2) domain of signal transducer and activator of transcription 3” (J Med Chem, 2011).

As a reminder, the pKi is the Ki on a negative log10 scale, so that one unit is a factor of ten. A lower pKi goes with a large Ki.

SMILES strings stand for the structures. pKi: −log10 of the molar value. The source made the active and inactive calls. No cut-off for these calls is given here.

For the first assay, the target named is T1, Signal transducer and activator of transcription 3 (Homo sapiens, UniProt P40763). Description: Inhibition of SH2 domain of Stat3 constitutive phosphorylation at Tyr705 in human MDA-MB-468 cells at 0.1 uM after 2 hrs by Western blotting. The class given is cell-based. In outline: (§1)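 MDA-MB-468 cells (4×10^5/well, DMEM 10% FCS, overnight) given prodrug from freshly made 10 mM DMSO stock for 2 h. Lysates in Hepes pH 7.4 Triton buffer with phosphatase/protease inhibitors; 12 μg protein on 8% SDS-PAGE, PVDF, probed for pStat3 Y705 by ECL, then stripped and reprobed for total Stat3.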
T1 sequence (P40763 whole entry, the tested form may be a part): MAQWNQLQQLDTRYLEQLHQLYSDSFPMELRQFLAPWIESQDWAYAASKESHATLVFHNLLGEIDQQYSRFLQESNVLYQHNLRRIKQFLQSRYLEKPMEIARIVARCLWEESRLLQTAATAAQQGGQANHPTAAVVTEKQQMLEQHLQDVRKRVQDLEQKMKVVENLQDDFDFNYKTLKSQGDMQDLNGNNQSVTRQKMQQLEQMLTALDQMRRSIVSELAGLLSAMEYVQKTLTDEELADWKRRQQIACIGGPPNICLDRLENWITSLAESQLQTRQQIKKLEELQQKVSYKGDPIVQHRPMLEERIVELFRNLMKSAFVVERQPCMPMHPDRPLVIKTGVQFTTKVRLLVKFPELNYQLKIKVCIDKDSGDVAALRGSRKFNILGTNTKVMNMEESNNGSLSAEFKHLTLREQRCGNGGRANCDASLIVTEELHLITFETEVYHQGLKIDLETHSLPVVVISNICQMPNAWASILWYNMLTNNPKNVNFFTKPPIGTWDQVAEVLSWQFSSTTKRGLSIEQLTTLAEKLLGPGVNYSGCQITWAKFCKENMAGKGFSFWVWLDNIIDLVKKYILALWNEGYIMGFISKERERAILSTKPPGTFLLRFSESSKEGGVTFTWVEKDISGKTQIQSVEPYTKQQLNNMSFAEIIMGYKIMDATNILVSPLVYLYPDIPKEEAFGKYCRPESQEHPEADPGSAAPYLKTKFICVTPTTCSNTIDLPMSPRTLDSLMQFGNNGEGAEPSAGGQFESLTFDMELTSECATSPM
(In general: In western blotting, separated proteins are transferred to a membrane and probed.)
Regarding `C[C@H](CCC(N)=O)NC(=O)[C@@H]1Cc2cccc3c2N1C(=O)[C@@H](NC(=O)/C=C/c1ccc(C(F)(F)P(=O)(OCOC(=O)C(C)(C)C)OCOC(=O)C(C)(C)C)cc1)CC3`, the inhibition entry was “Active”.

A further assay concerns the target T1, Signal transducer and activator of transcription 3. Description: Inhibition of SH2 domain of Stat3 constitutive phosphorylation at Tyr705 in human MDA-MB-468 cells after 2 hrs by Western blotting. The class given is cell-based. Put shortly: as §1
On to `C/C(=C\C(=O)N[C@H]1CCc2cccc3c2N(C1=O)[C@H](C(=O)N[C@@H](CCC(N)=O)C(=O)NCc1ccccc1)C3)c1ccc(C(F)(F)P(=O)(OCOC(=O)C(C)(C)C)OCOC(=O)C(C)(C)C)cc1`, for which the inhibition entry is “Dose-dependent effect”. For the molecule `CC(C)(C)C(=O)OCOP(=O)(OCOC(=O)C(C)(C)C)C(F)(F)c1ccc(/C=C/C(=O)N[C@H]2CCc3cccc4c3N(C2=O)[C@H](C(=O)N[C@@H](CCC(N)=O)C(=O)NCc2ccccc2)C4)cc1`, the inhibition entry was “Dose-dependent effect”.

For the next assay the target is unchanged. Description: Binding affinity to SH2 domain of Stat3 by fluorescence polarization assay. In outline: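 Recombinant Stat3, expressed and purified, tested against phosphopeptides and peptidomimetics in a fluorescence polarization competition assay. Affinity is reported as an inhibition constant (K_I).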
On the technique in general: In fluorescence polarisation assays a small probe gives low polarisation when free and higher when bound to something large.
`C/C(=C\C(=O)N[C@H]1CCc2cccc3c2N(C1=O)[C@H](C(=O)NCCOC(N)=O)C3)c1ccc(OP(=O)(O)O)cc1` had a pKi of 6.73. The same measure, in the same setting: the value for `C/C(=C\C(=O)N[C@@H](CC(C)C)C(=O)N1CCC[C@H]1C(=O)N[C@H](C)CCC(N)=O)c1ccc(OP(=O)(O)O)cc1` was 6.84; that for `C/C(=C\C(=O)N[C@@H](CC(C)C)C(=O)N1C[C@H]2C[C@H]2[C@H]1C(=O)NCCOC(N)=O)c1ccc(OP(=O)(O)O)cc1` was 6.71; that for `CCCC[C@H](NC(=O)/C=C(\C)c1ccc(OP(=O)(O)O)cc1)C(=O)N1C[C@H]2C[C@H]2[C@H]1C(=O)N[C@@H](CCC(N)=O)C(=O)NCc1ccccc1` was 7.48.

In turn, `C/C(=C\C(=O)N[C@@H](CC(C)C)C(=O)N1C[C@H]2C[C@H]2[C@H]1C(=O)NCCNC(N)=O)c1ccc(OP(=O)(O)O)cc1` had a pKi of 7.41. On to `C/C(=C\C(=O)N[C@H]1CCc2cccc3c2N(C1=O)[C@H](C(=O)N[C@@H](CCC(N)=O)C(=O)NCc1ccccc1)C3)c1ccc(OP(=O)(O)O)cc1`, for which the negative logarithm of the Ki (pKi) was 7.24. Still for that read-out and setting: the value for `C/C(=C\C(=O)N[C@@H](CC(C)C)C(=O)N1CCC[C@H]1C(=O)NCCOC(N)=O)c1ccc(OP(=O)(O)O)cc1` was 6.69. Turning to `C/C(=C\C(=O)N[C@@H](CC(C)C)C(=O)N1C[C@H]2C[C@H]2[C@H]1C(=O)N[C@H](C)CCC(N)=O)c1ccc(OP(=O)(O)O)cc1`, the pKi was 7.08. Still for that read-out and setting: then `CCCC[C@H](NC(=O)/C=C/c1ccc(OP(=O)(O)O)cc1)C(=O)N1C[C@H]2C[C@H]2[C@H]1C(=O)N[C@@H](CCC(N)=O)C(=O)NCc1ccccc1`, with 7.32. On to `C/C(=C\C(=O)N[C@@H](CC(C)C)C(=O)N1CCC[C@H]1C(=O)N[C@@H](CCC(N)=O)C(=O)NCc1ccccc1)c1ccc(OP(=O)(O)O)cc1`, for which the negative-log Ki (pKi) is 7.18. The molecule `C/C(=C\C(=O)N[C@@H](CC(C)C)C(=O)N1CCC[C@H]1C(=O)NCCNC(N)=O)c1ccc(OP(=O)(O)O)cc1` showed a pKi of 7.03. The pKi values of the last two molecules are within 0.2 log units of each other. The same measure, in the same setting: the value for `C/C(=C\C(=O)N[C@H]1CCc2cccc3c2N(C1=O)[C@H](C(=O)NCCNC(N)=O)C3)c1ccc(OP(=O)(O)O)cc1` was 6.41; that for `C/C(=C\C(=O)N[C@H]1CCc2cccc3c2N(C1=O)[C@H](C(=O)N[C@H](C)CCC(N)=O)C3)c1ccc(OP(=O)(O)O)cc1` was 6.98; that for `C/C(=C\C(=O)N[C@@H](CC(C)C)C(=O)N1C[C@H]2C[C@H]2[C@H]1C(=O)N[C@@H](CCC(N)=O)C(=O)NCc1ccccc1)c1ccc(OP(=O)(O)O)cc1` was 7.37. In turn, `CCCC[C@H](NC(=O)/C=C(\C)c1ccc(OP(=O)(O)O)cc1)C(=O)N1C[C@H]2C[C@H]2[C@H]1C(=O)N[C@H](C)CCC(N)=O` had a pKi of 7.18. On the same count and under the same terms, then `CCCC[C@H](NC(=O)/C=C(\C)c1ccc(OP(=O)(O)O)cc1)C(=O)N1C[C@H]2C[C@H]2[C@H]1C(=O)NCCOC(N)=O`, with 6.94; and `CCCC[C@H](NC(=O)/C=C(\C)c1ccc(OP(=O)(O)O)cc1)C(=O)N1C[C@H]2C[C@H]2[C@H]1C(=O)NCCNC(N)=O`, with 7.34.

The target is the same in another assay. Description: Inhibition of SH2 domain of Stat3 constitutive phosphorylation at Tyr705 in human MDA-MB-468 cells at 0.5 uM after 2 hrs by Western blotting. Type of assay: cell-based. In outline:
as §1
Take `C[C@H](CCC(N)=O)NC(=O)[C@@H]1Cc2cccc3c2N1C(=O)[C@@H](NC(=O)/C=C/c1ccc(C(F)(F)P(=O)(OCOC(=O)C(C)(C)C)OCOC(=O)C(C)(C)C)cc1)CC3`: the inhibition result is “Active”.
